Measured values reported in ChEMBL document CHEMBL1154141, “Meroditerpenoids and derivatives from the brown alga Cystoseira baccata and their antifouling properties” (J Nat Prod, 2008).
≈ marks a conversion by molar mass, not a printed value. Calls of active or inactive are those of the source. The calls are words filed in the database; no cut-off is given here.

Test system: Cylindrotheca closterium
Experiment: Antimicrobial activity against Cylindrotheca closterium AC 170 after 48 hrs
Format: functional, organism-based
Settings: not given
Outline: (§1)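 Microalgal cultures (0.4 μg/mL chlorophyll A) in F/2 medium were incubated with compound for 48 h at 18 °C under a 15:9 light:dark cycle with cool-white fluorescent light at 54 μmol photons/m²·s. Relative optical density at 600 nm gave the MIC versus a seawater control.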
With `COc1cc(C)c2c(c1)C=C[C@@](C)(CC1=C(CC(C)(C)O)C(=O)[C@@]3(C)CCC[C@]3(C)C1)O2` the Activity was “inactive”. With `COc1cc(C)c(O)c(C/C=C(\C)CC2=C(CC(C)(C)O)C(=O)[C@@]3(C)CCC[C@]3(C)C2)c1` the Activity was “inactive”. With `COc1cc(C)c2c(c1)C=C[C@](C)(CC1=C(CC(C)(C)O)C(=O)[C@@]3(C)CCC[C@]3(C)C1)O2` the Activity was “inactive”.

Test system: Pseudoalteromonas distincta
Experiment: Antibacterial activity against Pseudoalteromonas elyakovii ATCC 700519 after 48 hrs by microtiter broth dilution method
Format: functional
Settings: ATCC 700519, 48 h
Outline: (§2)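 Marine bacterial strains at 2×10^8 cells/mL were exposed to compound for 48 h at 25 °C in Mueller Hinton broth supplemented with NaCl (15 g/L). MIC was set by microtiter broth dilution against a culture-medium control.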
For `COc1cc(C)c2c(c1)C=C[C@@](C)(CC1=C(CC(C)(C)O)C(=O)[C@@]3(C)CCC[C@]3(C)C1)O2`, the MIC was > 100 µg/mL. In the case of `COc1cc(C)c(O)c(C/C=C(\C)CC2=C(CC(C)(C)O)C(=O)[C@@]3(C)CCC[C@]3(C)C2)c1`, the MIC is reported as > 100 µg/mL. In the case of `COc1cc(C)c2c(c1)C=C[C@](C)(CC1=C(CC(C)(C)O)C(=O)[C@@]3(C)CCC[C@]3(C)C1)O2`, the MIC is reported as > 100 µg/mL.

Test system: Vibrio aestuarianus
Experiment: Antibacterial activity against Vibrio aestuarianus ATCC 35048 after 48 hrs by microtiter broth dilution method
Format: functional
Settings: ATCC 35048, 48 h
Outline: as §2
For `COc1cc(C)c2c(c1)C=C[C@@](C)(CC1=C(CC(C)(C)O)C(=O)[C@@]3(C)CCC[C@]3(C)C1)O2`, the MIC was > 100 µg/mL. With `COc1cc(C)c(O)c(C/C=C(\C)CC2=C(CC(C)(C)O)C(=O)[C@@]3(C)CCC[C@]3(C)C2)c1` the MIC was > 100 µg/mL. In the case of `COc1cc(C)c2c(c1)C=C[C@](C)(CC1=C(CC(C)(C)O)C(=O)[C@@]3(C)CCC[C@]3(C)C1)O2`, the MIC is reported as > 100 µg/mL.

Test system: Polaribacter irgensii
Experiment: Antibacterial activity against Polaribacter irgensii ATCC 700398 after 48 hrs by microtiter broth dilution method
Format: functional
Settings: ATCC 700398, 48 h
Outline: as §2
With `COc1cc(C)c2c(c1)C=C[C@@](C)(CC1=C(CC(C)(C)O)C(=O)[C@@]3(C)CCC[C@]3(C)C1)O2` the MIC was > 100 µg/mL. With `COc1cc(C)c(O)c(C/C=C(\C)CC2=C(CC(C)(C)O)C(=O)[C@@]3(C)CCC[C@]3(C)C2)c1` the MIC was > 100 µg/mL. With `COc1cc(C)c2c(c1)C=C[C@](C)(CC1=C(CC(C)(C)O)C(=O)[C@@]3(C)CCC[C@]3(C)C1)O2` the MIC was > 100 µg/mL.

Test system: Salmonella typhimurium
Experiment: Antibacterial activity against Salmonella Typhimurium ATCC 35986 after 48 hrs by microtiter broth dilution method
Format: functional, Salmonella enterica subsp. enterica serovar Typhimurium
Settings: Salmonella enterica, ATCC 35986, 48 h
Outline: (§3)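 Terrestrial bacterial strains at 2×10^8 cells/mL were incubated with compound for 48 h at 25 °C in trypsic soy broth. MIC was read by microtiter broth dilution against a culture-medium control.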
For `COc1cc(C)c2c(c1)C=C[C@@](C)(CC1=C(CC(C)(C)O)C(=O)[C@@]3(C)CCC[C@]3(C)C1)O2`, the MIC was > 100 µg/mL. With `COc1cc(C)c(O)c(C/C=C(\C)CC2=C(CC(C)(C)O)C(=O)[C@@]3(C)CCC[C@]3(C)C2)c1` the MIC was > 100 µg/mL. For `COc1cc(C)c2c(c1)C=C[C@](C)(CC1=C(CC(C)(C)O)C(=O)[C@@]3(C)CCC[C@]3(C)C1)O2`, the MIC was > 100 µg/mL.

Test system: Escherichia coli
Experiment: Antibacterial activity against Escherichia coli ATCC 35049 after 48 hrs by microtiter broth dilution method
Format: functional
Settings: ATCC 35049, 48 h
Outline: as §3
In the case of `COc1cc(C)c2c(c1)C=C[C@@](C)(CC1=C(CC(C)(C)O)C(=O)[C@@]3(C)CCC[C@]3(C)C1)O2`, the MIC is reported as > 100 µg/mL. For `COc1cc(C)c(O)c(C/C=C(\C)CC2=C(CC(C)(C)O)C(=O)[C@@]3(C)CCC[C@]3(C)C2)c1`, the MIC was > 100 µg/mL. With `COc1cc(C)c2c(c1)C=C[C@](C)(CC1=C(CC(C)(C)O)C(=O)[C@@]3(C)CCC[C@]3(C)C1)O2` the MIC was > 100 µg/mL.

Test system: Bacillus subtilis
Experiment: Antibacterial activity against Bacillus subtilis ATCC 55572 after 48 hrs by microtiter broth dilution method
Format: functional
Settings: ATCC 55572, 48 h
Outline: as §3
For `COc1cc(C)c2c(c1)C=C[C@@](C)(CC1=C(CC(C)(C)O)C(=O)[C@@]3(C)CCC[C@]3(C)C1)O2`, the MIC was > 100 µg/mL. For `COc1cc(C)c(O)c(C/C=C(\C)CC2=C(CC(C)(C)O)C(=O)[C@@]3(C)CCC[C@]3(C)C2)c1`, the MIC was > 100 µg/mL. For `COc1cc(C)c2c(c1)C=C[C@](C)(CC1=C(CC(C)(C)O)C(=O)[C@@]3(C)CCC[C@]3(C)C1)O2`, the MIC was > 100 µg/mL.

Test system: Exanthemachrysis gayraliae
Experiment: Antimicrobial activity against Exanthemachrysis gayraliae AC 15 after 48 hrs
Format: functional
Settings: not given
Outline: as §1
For `COc1cc(C)c2c(c1)C=C[C@@](C)(CC1=C(CC(C)(C)O)C(=O)[C@@]3(C)CCC[C@]3(C)C1)O2`, the Activity was “inactive”. In the case of `COc1cc(C)c(O)c(C/C=C(\C)CC2=C(CC(C)(C)O)C(=O)[C@@]3(C)CCC[C@]3(C)C2)c1`, the Activity is reported as “inactive”. With `COc1cc(C)c2c(c1)C=C[C@](C)(CC1=C(CC(C)(C)O)C(=O)[C@@]3(C)CCC[C@]3(C)C1)O2` the Activity was “inactive”.

Test system: Sargassum muticum
Experiment: Antimicrobial activity against Sargassum muticum after 48 hrs
Format: functional, organism-based
Settings: not given
Outline: (§4)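 Spores (3000 spores/mL) in F/2 medium were exposed to compound for 48 h at 18 °C under a 15:9 light:dark cycle with cool-white fluorescent light at 54 μmol photons/m²·s. Germination and attachment rates were then scored.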
Work on `COc1cc(C)c2c(c1)C=C[C@](C)(CC1=C(CC(C)(C)O)C(=O)[C@@]3(C)CCC[C@]3(C)C1)O2` yielded an IC50 of 2.5 µg/mL (≈ 5.7 µM).

Test system: Ulva intestinalis
Experiment: Antimicrobial activity against Ulva intestinalis after 48 hrs
Format: functional, organism-based
Settings: not given
Outline: as §4
In the case of `COc1cc(C)c2c(c1)C=C[C@](C)(CC1=C(CC(C)(C)O)C(=O)[C@@]3(C)CCC[C@]3(C)C1)O2`, the IC50 is reported as > 100 µg/mL.

Target: not listed separately
Experiment: Inhibition of Mytilus edulis phenoloxidase after 2 hrs
Settings: not given
Outline: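 Purified mussel phenoloxidase was preincubated with compound for 2 h. Activity was then followed as the rise in absorbance at 475 nm with L-Dopa (10 mM) as substrate, and percent inhibition was calculated against the control.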
Molecule `COc1cc(C)c2c(c1)C=C[C@](C)(CC1=C(CC(C)(C)O)C(=O)[C@@]3(C)CCC[C@]3(C)C1)O2` has an IC50 of 1 µg/mL (≈ 2.28 µM).

Test system: not listed separately
Experiment: Toxicity against Echinus esculentus larvae after 48 hrs
Settings: not given
Outline: (§5)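 Larvae incubated with compounds at 0.5, 1, 2.5, 5, 10, 25, 50 and 100 μg/mL, 10–15 larvae per well in 2 mL solution. Viable larvae counted after 48 h exposure. LC50 is the concentration giving 50% mortality relative to control, derived by curve fitting. Six replicates per test and control, with two batches of organisms.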
In the case of `COc1cc(C)c2c(c1)C=C[C@@](C)(CC1=C(CC(C)(C)O)C(=O)[C@@]3(C)CCC[C@]3(C)C1)O2`, the LC50 at 48 h is reported as > 100 µg/mL. In the case of `COc1cc(C)c(O)c(C/C=C(\C)CC2=C(CC(C)(C)O)C(=O)[C@@]3(C)CCC[C@]3(C)C2)c1`, the LC50 at 48 h is reported as > 100 µg/mL. In the case of `COc1cc(C)c2c(c1)C=C[C@](C)(CC1=C(CC(C)(C)O)C(=O)[C@@]3(C)CCC[C@]3(C)C1)O2`, the LC50 at 48 h is reported as > 100 µg/mL.

Test system: not listed separately
Experiment: Toxicity against Crassostrea gigas larvae after 48 hrs
Settings: not given
Outline: as §5
With `COc1cc(C)c2c(c1)C=C[C@@](C)(CC1=C(CC(C)(C)O)C(=O)[C@@]3(C)CCC[C@]3(C)C1)O2` the LC50 at 48 h was > 100 µg/mL. For `COc1cc(C)c(O)c(C/C=C(\C)CC2=C(CC(C)(C)O)C(=O)[C@@]3(C)CCC[C@]3(C)C2)c1`, the LC50 at 48 h was > 100 µg/mL. With `COc1cc(C)c2c(c1)C=C[C@](C)(CC1=C(CC(C)(C)O)C(=O)[C@@]3(C)CCC[C@]3(C)C1)O2` the LC50 at 48 h was > 100 µg/mL.

Test system: Chrysotila roscoffensis
Experiment: Antimicrobial activity against Pleurochrysis roscoffensis AC 238 after 48 hrs
Format: functional, organism-based
Settings: not given
Outline: as §1
With `COc1cc(C)c2c(c1)C=C[C@@](C)(CC1=C(CC(C)(C)O)C(=O)[C@@]3(C)CCC[C@]3(C)C1)O2` the Activity was “inactive”. For `COc1cc(C)c(O)c(C/C=C(\C)CC2=C(CC(C)(C)O)C(=O)[C@@]3(C)CCC[C@]3(C)C2)c1`, the Activity was “inactive”. With `COc1cc(C)c2c(c1)C=C[C@](C)(CC1=C(CC(C)(C)O)C(=O)[C@@]3(C)CCC[C@]3(C)C1)O2` the Activity was “inactive”.
